Active and inactive are the calls of the source. The rule behind the calls is not given here.
Tests used:
[1] = target: Protein kinase C alpha type (Homo sapiens, UniProt P17252); experiment: Inhibition of PKCalpha using ATP as substrate
[2] = target: Protein kinase C theta type (Homo sapiens, UniProt Q04759); experiment: Inhibition of PKCtheta using ATP as substrate
[3] = target: Rho-associated protein kinase 2 (Homo sapiens, UniProt O75116); experiment: Inhibition of ROCK2 using ATP as substrate
[4] = Inhibition of S6K using ATP as substrate
[5] = target: Phosphatidylinositol 3-kinase catalytic subunit type 3 (Homo sapiens, UniProt Q8NEB9); experiment: Inhibition of VPS34 using ATP as substrate
[6] = Inhibition of PKA using ATP as substrate
[7] = target: Phosphatidylinositol 4-kinase beta (Homo sapiens, UniProt Q9UBF8); experiment: Inhibition of PI4Kbeta using ATP as substrate
[8] = target: Phosphatidylinositol 4,5-bisphosphate 3-kinase catalytic subunit gamma isoform (Homo sapiens, UniProt P48736); experiment: Inhibition of PI3Kgamma using ATP as substrate
[9] = Growth inhibition of human RS4:11 cells after 48 hrs by WST-1 assay; assay type: functional, cell-based; details: RS4-11, 48 h
How it was run: (§1)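 Compound (0–10 μM) added to the culture medium and incubated 48 h. Proliferation and viability read by WST-1 reagent. Survival expressed as percentage of control cultures and IC50 derived by curve fitting.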

[10] = Growth inhibition of human SEM cells after 48 hrs by WST-1 assay; assay type: functional, cell-based; how it was run: as §1
[11] = test system: K562; experiment: Growth inhibition of human K562 cells after 48 hrs by WST-1 assay; assay type: functional, cell-based; details: K562, 48 h; how it was run: as §1
[12] = test system: MV4-11; experiment: Inhibition of PIM-mediated 4E-BP1 phosphorylation in human MV4-11 cells after 180 mins by Western blot analysis; assay type: cell-based
How it was run: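 MV4;11 cells at 5 × 10^5/mL in RPMI 1640 with 10% FCS, 37 °C, 5% CO2, treated at 0–10 μM for varied times. Lysed on ice in Triton X-100 buffer with NaF, Na3VO4 and protease inhibitors. 50 μg protein run on 15% SDS–PAGE and blotted for phospho-4E-BP1 with HRP chemiluminescence. Reprobed for total 4E-BP1 and β-actin as loading controls.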

[13] = target: Vascular endothelial growth factor receptor 2 (Homo sapiens, UniProt P35968); experiment: Inhibition of KDR using ATP as substrate
[14] = target: MAP kinase-activated protein kinase 5 (Homo sapiens, UniProt Q8IW41); experiment: Inhibition of MK5 using ATP as substrate
[15] = target: Serine/threonine-protein kinase mTOR (Homo sapiens, UniProt P42345); experiment: Inhibition of mTOR using ATP as substrate
[16] = target: Phosphatidylinositol 4,5-bisphosphate 3-kinase catalytic subunit alpha isoform (Homo sapiens, UniProt P42336); experiment: Inhibition of PI3Kalpha using ATP as substrate
[17] = target: Phosphatidylinositol 4,5-bisphosphate 3-kinase catalytic subunit beta isoform (Homo sapiens, UniProt P42338); experiment: Inhibition of PI3Kbeta using ATP as substrate
[18] = target: Phosphatidylinositol 4,5-bisphosphate 3-kinase catalytic subunit delta isoform (Homo sapiens, UniProt O00329); experiment: Inhibition of PI3Kdelta using ATP as substrate
[19] = target: Mast/stem cell growth factor receptor Kit (Homo sapiens) (UniProt P10721); experiment: Inhibition of cKIT using ATP as substrate
[20] = target: Platelet-derived growth factor receptor alpha (Homo sapiens) (UniProt P16234); experiment: Inhibition of PDGFRalpha using ATP as substrate

Chain of MAP kinase-activated protein kinase 5 (Q8IW41 whole entry): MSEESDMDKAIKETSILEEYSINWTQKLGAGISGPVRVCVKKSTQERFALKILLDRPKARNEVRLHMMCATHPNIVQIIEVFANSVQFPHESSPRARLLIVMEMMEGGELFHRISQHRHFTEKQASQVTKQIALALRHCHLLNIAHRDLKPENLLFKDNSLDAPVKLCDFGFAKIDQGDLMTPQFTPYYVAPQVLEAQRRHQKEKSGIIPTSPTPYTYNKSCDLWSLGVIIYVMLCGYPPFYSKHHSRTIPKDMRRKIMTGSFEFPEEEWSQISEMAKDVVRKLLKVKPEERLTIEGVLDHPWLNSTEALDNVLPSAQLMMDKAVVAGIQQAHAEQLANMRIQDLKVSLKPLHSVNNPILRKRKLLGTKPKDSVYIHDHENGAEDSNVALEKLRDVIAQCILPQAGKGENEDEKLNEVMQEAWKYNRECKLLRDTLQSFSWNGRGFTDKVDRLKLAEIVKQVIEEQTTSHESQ
Chain of Rho-associated protein kinase 2 (O75116 whole entry): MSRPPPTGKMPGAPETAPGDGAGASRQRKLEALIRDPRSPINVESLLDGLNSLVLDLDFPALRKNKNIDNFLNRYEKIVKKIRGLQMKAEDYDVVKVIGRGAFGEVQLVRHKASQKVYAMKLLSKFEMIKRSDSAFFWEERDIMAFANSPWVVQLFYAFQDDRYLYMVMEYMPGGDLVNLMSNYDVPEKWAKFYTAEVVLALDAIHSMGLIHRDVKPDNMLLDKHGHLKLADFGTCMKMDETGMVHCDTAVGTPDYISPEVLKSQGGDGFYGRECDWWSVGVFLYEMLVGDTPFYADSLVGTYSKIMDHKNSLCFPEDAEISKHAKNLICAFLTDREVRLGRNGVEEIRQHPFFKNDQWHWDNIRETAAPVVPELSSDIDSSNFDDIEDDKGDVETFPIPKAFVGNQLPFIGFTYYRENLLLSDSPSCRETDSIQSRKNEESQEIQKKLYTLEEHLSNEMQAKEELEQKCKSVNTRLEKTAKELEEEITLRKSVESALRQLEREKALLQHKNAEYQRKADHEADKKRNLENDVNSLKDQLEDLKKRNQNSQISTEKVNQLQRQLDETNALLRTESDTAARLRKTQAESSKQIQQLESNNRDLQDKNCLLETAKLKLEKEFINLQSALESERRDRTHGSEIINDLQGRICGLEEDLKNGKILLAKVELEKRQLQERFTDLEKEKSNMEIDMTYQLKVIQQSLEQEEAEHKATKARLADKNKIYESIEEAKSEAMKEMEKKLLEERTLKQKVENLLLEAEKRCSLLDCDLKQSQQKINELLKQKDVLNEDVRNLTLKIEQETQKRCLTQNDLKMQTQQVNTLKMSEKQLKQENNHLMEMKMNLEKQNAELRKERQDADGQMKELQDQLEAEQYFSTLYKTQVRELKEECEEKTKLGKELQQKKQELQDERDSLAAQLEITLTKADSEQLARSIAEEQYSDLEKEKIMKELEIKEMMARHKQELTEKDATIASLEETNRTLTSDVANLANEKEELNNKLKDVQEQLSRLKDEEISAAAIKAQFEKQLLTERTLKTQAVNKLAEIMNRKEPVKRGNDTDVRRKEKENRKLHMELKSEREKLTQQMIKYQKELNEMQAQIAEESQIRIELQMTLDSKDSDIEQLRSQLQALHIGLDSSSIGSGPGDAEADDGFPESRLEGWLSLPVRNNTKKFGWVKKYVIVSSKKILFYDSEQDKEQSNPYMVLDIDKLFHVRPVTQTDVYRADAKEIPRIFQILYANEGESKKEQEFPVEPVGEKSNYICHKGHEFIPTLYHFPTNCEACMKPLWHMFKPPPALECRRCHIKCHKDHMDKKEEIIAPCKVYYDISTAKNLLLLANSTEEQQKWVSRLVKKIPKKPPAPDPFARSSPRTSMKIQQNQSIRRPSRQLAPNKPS
Chain of Phosphatidylinositol 4-kinase beta (Q9UBF8 whole entry, canonical isoform): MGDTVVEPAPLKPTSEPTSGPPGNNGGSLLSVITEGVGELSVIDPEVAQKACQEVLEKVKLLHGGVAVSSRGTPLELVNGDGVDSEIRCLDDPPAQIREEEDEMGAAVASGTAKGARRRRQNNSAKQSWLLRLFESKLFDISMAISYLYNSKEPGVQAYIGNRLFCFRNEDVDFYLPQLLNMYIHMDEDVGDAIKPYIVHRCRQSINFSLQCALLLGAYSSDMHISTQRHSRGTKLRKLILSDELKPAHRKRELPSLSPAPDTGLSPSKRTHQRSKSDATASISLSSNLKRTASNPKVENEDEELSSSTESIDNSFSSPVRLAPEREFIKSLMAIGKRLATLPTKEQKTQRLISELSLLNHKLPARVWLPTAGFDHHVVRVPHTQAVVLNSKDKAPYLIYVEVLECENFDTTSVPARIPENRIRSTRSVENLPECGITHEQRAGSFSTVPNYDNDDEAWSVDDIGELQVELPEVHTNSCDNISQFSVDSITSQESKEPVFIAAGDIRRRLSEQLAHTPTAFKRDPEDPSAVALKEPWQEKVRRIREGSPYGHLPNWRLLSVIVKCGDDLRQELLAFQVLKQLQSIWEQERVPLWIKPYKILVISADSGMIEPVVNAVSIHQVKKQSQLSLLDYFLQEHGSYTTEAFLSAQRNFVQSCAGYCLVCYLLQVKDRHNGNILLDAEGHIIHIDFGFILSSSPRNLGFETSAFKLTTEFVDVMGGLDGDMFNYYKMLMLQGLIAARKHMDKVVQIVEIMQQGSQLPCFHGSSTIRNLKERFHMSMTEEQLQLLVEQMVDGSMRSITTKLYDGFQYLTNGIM
Chain of Vascular endothelial growth factor receptor 2 (P35968 whole entry): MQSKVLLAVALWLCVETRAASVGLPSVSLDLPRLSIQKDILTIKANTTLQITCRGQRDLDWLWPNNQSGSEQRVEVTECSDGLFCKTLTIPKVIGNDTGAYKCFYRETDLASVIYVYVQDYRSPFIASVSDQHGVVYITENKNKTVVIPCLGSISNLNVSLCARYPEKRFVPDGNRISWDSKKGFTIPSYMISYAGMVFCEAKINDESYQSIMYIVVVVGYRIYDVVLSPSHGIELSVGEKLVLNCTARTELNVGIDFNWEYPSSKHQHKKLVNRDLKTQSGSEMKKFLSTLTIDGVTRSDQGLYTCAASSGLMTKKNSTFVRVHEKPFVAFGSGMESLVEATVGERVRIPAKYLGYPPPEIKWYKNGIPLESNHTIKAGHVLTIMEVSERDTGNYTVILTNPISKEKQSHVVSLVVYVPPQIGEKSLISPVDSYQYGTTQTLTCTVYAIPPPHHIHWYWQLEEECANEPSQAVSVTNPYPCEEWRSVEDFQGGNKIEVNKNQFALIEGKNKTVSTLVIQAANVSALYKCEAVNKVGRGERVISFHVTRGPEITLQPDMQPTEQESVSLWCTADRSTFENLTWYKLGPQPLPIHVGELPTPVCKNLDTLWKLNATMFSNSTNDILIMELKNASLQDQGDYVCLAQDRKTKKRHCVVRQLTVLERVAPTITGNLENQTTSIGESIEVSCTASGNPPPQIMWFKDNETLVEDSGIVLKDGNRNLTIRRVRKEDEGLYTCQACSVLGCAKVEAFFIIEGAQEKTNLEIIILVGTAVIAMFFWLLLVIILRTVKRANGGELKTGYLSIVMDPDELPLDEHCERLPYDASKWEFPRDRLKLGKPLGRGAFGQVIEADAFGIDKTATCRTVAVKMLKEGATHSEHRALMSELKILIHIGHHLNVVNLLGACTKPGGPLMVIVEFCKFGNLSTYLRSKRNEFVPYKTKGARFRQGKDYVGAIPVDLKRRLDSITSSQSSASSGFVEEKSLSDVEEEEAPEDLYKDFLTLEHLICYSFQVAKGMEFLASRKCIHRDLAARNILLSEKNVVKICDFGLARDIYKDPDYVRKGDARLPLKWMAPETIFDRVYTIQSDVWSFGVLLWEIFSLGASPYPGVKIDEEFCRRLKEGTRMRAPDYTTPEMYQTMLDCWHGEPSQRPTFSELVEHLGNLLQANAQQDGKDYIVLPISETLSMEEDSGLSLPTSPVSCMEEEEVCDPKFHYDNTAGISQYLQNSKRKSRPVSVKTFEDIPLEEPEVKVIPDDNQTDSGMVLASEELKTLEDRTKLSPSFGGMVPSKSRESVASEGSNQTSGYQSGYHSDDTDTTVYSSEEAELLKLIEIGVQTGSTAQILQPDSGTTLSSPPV
Chain of Protein kinase C theta type (Q04759 whole entry): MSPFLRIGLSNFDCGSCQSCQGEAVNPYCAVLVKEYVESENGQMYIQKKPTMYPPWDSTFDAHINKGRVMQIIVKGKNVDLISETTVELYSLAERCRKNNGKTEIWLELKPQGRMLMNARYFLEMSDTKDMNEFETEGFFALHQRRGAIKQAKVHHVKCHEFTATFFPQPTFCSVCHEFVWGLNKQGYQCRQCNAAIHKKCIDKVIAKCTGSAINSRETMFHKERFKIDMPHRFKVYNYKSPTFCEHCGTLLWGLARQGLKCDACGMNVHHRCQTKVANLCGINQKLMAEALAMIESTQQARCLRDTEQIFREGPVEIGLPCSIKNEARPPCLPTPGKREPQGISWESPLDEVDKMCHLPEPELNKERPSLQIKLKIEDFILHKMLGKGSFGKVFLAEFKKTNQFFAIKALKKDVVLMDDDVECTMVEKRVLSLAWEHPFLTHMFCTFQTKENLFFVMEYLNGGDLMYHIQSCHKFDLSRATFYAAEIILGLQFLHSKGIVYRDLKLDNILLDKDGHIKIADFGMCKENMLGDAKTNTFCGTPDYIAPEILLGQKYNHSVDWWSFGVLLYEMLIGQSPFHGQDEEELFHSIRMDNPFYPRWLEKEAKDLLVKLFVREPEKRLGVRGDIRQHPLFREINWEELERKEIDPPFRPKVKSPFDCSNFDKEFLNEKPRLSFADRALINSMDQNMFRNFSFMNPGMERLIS

## Cn1c2c(c3ccc(Cl)c(Cl)c31)C(C#N)C1(CCNCC1)NC2=O (racemic)
[1]
  IC50: 2200 nM
[2]
  IC50: 1400 nM
[3]
  IC50: 220 nM
[4]
  IC50: 230 nM
[5]
  IC50: > 9.1 µM
[6]
  IC50: 77 nM
[7]
  IC50: 2500 nM
[8]
  IC50: 3.1 µM
[9]
  IC50: 3.57 µM
[10]
  IC50: 4.68 µM
[11]
  IC50: 6.49 µM
[12]
  inhibition: Dose-dependent effect
[13]
  IC50: 7.2 µM
[14]
  IC50: 1700 nM
[15]
  IC50: > 9.1 µM
[16]
  IC50: > 9.1 µM
[17]
  IC50: 8.6 µM
[18]
  IC50: 4.7 µM

## CN1CCC2(CC1)NC(=O)c1c(c3ccc(Cl)c(Cl)c3n1C)C2C#N (racemic)
[19]
  inhibition: inactive
[20]
  inhibition: inactive
